Measured values reported in ChEMBL document CHEMBL2429728, “Novel Macrocyclic Amidinoureas: Potent Non-Azole Antifungals Active against Wild-Type and Resistant Candida Species” (2013).

What was measured:
Type in all cases: functional
Nakaseomyces glabratus [1] = assay: Antifungal activity against fluconazole-resistant Candida glabrata DSY2254 increase expressing of CgCDR1 and CgCDR2 genes after 24 hrs by visually and spectrophotometric analysis; settings: DSY2254, 24 h
Summary of the method: (§1)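 Endpoint is MIC90, in μg/mL, read at 24 h by both visual inspection and spectrophotometry.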

Candida albicans [2] = assay: Antifungal activity against fluconazole-resistant Candida albicans DSY296 harboring ERG11 gene mutant and increase expressing of CDR1 and CDR2 genes after 24 hrs by visually and spectrophotometric analysis; settings: DSY296, 24 h; summary of the method: as §1
Candida albicans [3] = assay: Antifungal activity against wild type Candida albicans ATCC 60193 after 24 hrs by visually and spectrophotometric analysis; settings: ATCC 60193, 24 h
Clavispora lusitaniae [4] = assay: Antifungal activity against Candida lusitaniae ATCC 200950 after 24 hrs by visually and spectrophotometric analysis; settings: ATCC 200950, 24 h
Summary of the method: (§2)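 Read-out is MIC90 in μg/mL, scored at 24 h both by eye and spectrophotometrically. The panel is Candida isolates that earlier reports describe as amphotericin B-resistant, with amphotericin B run alongside as the reference drug.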

Candida albicans [5] = assay: Antifungal activity against fluconazole-resistant Candida albicans DSY284 harboring ERG11 gene mutant and increase expressing of CDR1 and CDR2 genes after 24 hrs by visually and spectrophotometric analysis; settings: DSY284, 24 h; summary of the method: as §1
Candida albicans [6] = assay: Antifungal activity against Candida albicans ATCC 200955 after 24 hrs by visually and spectrophotometric analysis; settings: ATCC 200955, 24 h; summary of the method: as §1
Clavispora lusitaniae [7] = assay: Antifungal activity against Candida lusitaniae ATCC 24348 after 24 hrs by visually and spectrophotometric analysis; settings: ATCC 24348, 24 h; summary of the method: as §2
Candida albicans [8] = assay: Antifungal activity against fluconazole-resistant Candida albicans DSY348 harboring ERG11 gene mutant and increase expressing of CDR1 and CDR2 genes after 24 hrs by visually and spectrophotometric analysis; settings: DSY348, 24 h; summary of the method: as §1
Candida albicans [9] = assay: Antifungal activity against fluconazole-resistant Candida albicans DSY292 harboring ERG11 gene mutant and increase expressing of MDR1 gene after 24 hrs by visually and spectrophotometric analysis; settings: DSY292, 24 h; summary of the method: as §1
[10] = tested on: Meyerozyma guilliermondii; assay: Antifungal activity against wild type Candida guilliermondii after 24 hrs by visually and spectrophotometric analysis
Nakaseomyces glabratus [11] = assay: Antifungal activity against fluconazole-resistant Candida glabrata DSY754 increase expressing of CgCDR1 gene after 24 hrs by visually and spectrophotometric analysis; settings: DSY754, 24 h; summary of the method: as §1
Kluyveromyces marxianus = assay: Antifungal activity against wild type Candida kefyr after 24 hrs by visually and spectrophotometric analysis
Candida albicans [12] = assay: Antifungal activity against fluconazole-resistant Candida albicans DSY289 harboring ERG11 gene mutant and increase expressing of CDR1 and CDR2 genes after 24 hrs by visually and spectrophotometric analysis; settings: DSY289, 24 h; summary of the method: as §1
Candida albicans [13] = assay: Antifungal activity against fluconazole-resistant Candida albicans DSY775 harboring ERG11 gene mutant and increase expressing of CDR1 and CDR2 genes after 24 hrs by visually and spectrophotometric analysis; settings: DSY775, 24 h; summary of the method: as §1
Clavispora lusitaniae [14] = assay: Antifungal activity against Candida lusitaniae ATCC 60247 after 24 hrs by visually and spectrophotometric analysis; settings: ATCC 60247, 24 h; summary of the method: as §2
Clavispora lusitaniae [15] = assay: Antifungal activity against Candida lusitaniae ATCC 200953 after 24 hrs by visually and spectrophotometric analysis; summary of the method: as §2
Candida parapsilosis = assay: Antifungal activity against wild type Candida parapsilosis ATCC 34136 after 24 hrs by visually and spectrophotometric analysis; settings: Lodderomyces parapsilosis, ATCC 34136, 24 h
Clavispora lusitaniae [16] = assay: Antifungal activity against Candida lusitaniae ATCC 200952 after 24 hrs by visually and spectrophotometric analysis; summary of the method: as §2
Nakaseomyces glabratus [17] = assay: Antifungal activity against fluconazole-resistant Candida glabrata DSY2271 increase expressing of CgCDR2 genes after 24 hrs by visually and spectrophotometric analysis; settings: DSY2271, 24 h; summary of the method: as §1
Clavispora lusitaniae [18] = assay: Antifungal activity against Candida lusitaniae ATCC 200951 after 24 hrs by visually and spectrophotometric analysis; summary of the method: as §2
Nakaseomyces glabratus [19] = assay: Antifungal activity against wild type Candida glabrata after 24 hrs by visually and spectrophotometric analysis
Candida tropicalis [20] = assay: Antifungal activity against Candida tropicalis ATCC 200956 after 24 hrs by visually and spectrophotometric analysis; settings: ATCC 200956, 24 h; summary of the method: as §2
Nakaseomyces glabratus [21] = assay: Antifungal activity against fluconazole-resistant Candida glabrata DSY530 increase expressing of CgCDR1 gene after 24 hrs by visually and spectrophotometric analysis; settings: DSY530, 24 h; summary of the method: as §1
Pichia kudriavzevii = assay: Antifungal activity against wild type Candida krusei ATCC 14243 after 24 hrs by visually and spectrophotometric analysis; settings: ATCC 14243, 24 h
Candida albicans [22] = assay: Antifungal activity against fluconazole-resistant Candida albicans DSY751 harboring ERG11 gene mutant and increase expressing of MDR1 gene after 24 hrs by visually and spectrophotometric analysis; settings: DSY751, 24 h; summary of the method: as §1
Candida albicans [23] = assay: Antifungal activity against fluconazole-resistant Candida albicans DSY735 expressing high level of CDR1 and CDR2 genes after 24 hrs by visually and spectrophotometric analysis; settings: DSY735, 24 h; summary of the method: as §1
Nakaseomyces glabratus [24] = assay: Antifungal activity against fluconazole-resistant Candida glabrata DSY756 increase expressing of CgCDR1, CgCDR2, and CgSNQ2 genes after 24 hrs by visually and spectrophotometric analysis; settings: DSY756, 24 h; summary of the method: as §1
Candida tropicalis [25] = assay: Antifungal activity against wild type Candida tropicalis after 24 hrs by visually and spectrophotometric analysis

| Compound | MIC90 (Nakaseomyces glabratus [1]) | MIC90 (Candida albicans [2]) | MIC90 (Candida albicans [3]) | MIC90 (Clavispora lusitaniae [4]) | MIC90 (Candida albicans [5]) | MIC90 (Candida albicans [6]) | MIC90 (Clavispora lusitaniae [7]) | MIC90 (Candida albicans [8]) | MIC90 (Candida albicans [9]) | MIC90 [10] | MIC90 (Nakaseomyces glabratus [11]) | MIC90 (Kluyveromyces marxianus) | MIC90 (Candida albicans [12]) | MIC90 (Candida albicans [13]) | MIC90 (Clavispora lusitaniae [14]) | MIC90 (Clavispora lusitaniae [15]) | MIC90 (Candida parapsilosis) | MIC90 (Clavispora lusitaniae [16]) | MIC90 (Nakaseomyces glabratus [17]) | MIC90 (Clavispora lusitaniae [18]) | further results |
| --- | --- | --- | --- | --- | --- | --- | --- | --- | --- | --- | --- | --- | --- | --- | --- | --- | --- | --- | --- | --- | --- |
| C/C=C/CNC(=N)NCCCCCCCCN1CCCCCOC(=O)CCNC(=N)NC1=O.O=C(O)C(F)(F)F | 64 µg/mL | 16 µg/mL | 16 µg/mL | 8 µg/mL | 8 µg/mL | 4 µg/mL | 8 µg/mL | 8 µg/mL | 16 µg/mL | 8 µg/mL | 32 µg/mL | 16 µg/mL | 8 µg/mL | 16 µg/mL | 4 µg/mL | 8 µg/mL | 8 µg/mL | 4 µg/mL | 32 µg/mL | 4 µg/mL | MIC90 (Nakaseomyces glabratus [19]): 32 µg/mL; MIC90 (Candida tropicalis [20]): 16 µg/mL; MIC90 (Nakaseomyces glabratus [21]): 32 µg/mL; MIC90 (Pichia kudriavzevii): 32 µg/mL; MIC90 (Candida albicans [22]): 16 µg/mL; MIC90 (Candida albicans [23]): 16 µg/mL; MIC90 (Nakaseomyces glabratus [24]): 64 µg/mL; MIC90 (Candida tropicalis [25]): 16 µg/mL |
| N=C(NCCCCCCCCN1CCCCCCCCNC(=N)NC1=O)NCC1CC1.O=C(O)C(F)(F)F | 32 µg/mL | 2 µg/mL | 1 µg/mL | 4 µg/mL | 1 µg/mL | 1 µg/mL | 2 µg/mL | 2 µg/mL | 2 µg/mL | 2 µg/mL | 16 µg/mL | 4 µg/mL | 1 µg/mL | 2 µg/mL | 4 µg/mL | 2 µg/mL | 2 µg/mL | 1 µg/mL | 16 µg/mL | 2 µg/mL | MIC90 (Nakaseomyces glabratus [19]): 16 µg/mL; MIC90 (Candida tropicalis [20]): 2 µg/mL; MIC90 (Nakaseomyces glabratus [21]): 16 µg/mL; MIC90 (Pichia kudriavzevii): 4 µg/mL; MIC90 (Candida albicans [22]): 2 µg/mL; MIC90 (Candida albicans [23]): 1 µg/mL; MIC90 (Nakaseomyces glabratus [24]): 16 µg/mL; MIC90 (Candida tropicalis [25]): 0.5 µg/mL |
| C=CCNC(=N)NCCCCCCCCN1CCCCCCCCNC(=N)NC1=O.O=C(O)C(F)(F)F | 32 µg/mL | 2 µg/mL | 1 µg/mL | 2 µg/mL | 1 µg/mL | 1 µg/mL | 1 µg/mL | 1 µg/mL | 2 µg/mL | 2 µg/mL | 32 µg/mL | 4 µg/mL | 1 µg/mL | 2 µg/mL | 2 µg/mL | 4 µg/mL | 4 µg/mL | 2 µg/mL | 32 µg/mL | 2 µg/mL | MIC90 (Nakaseomyces glabratus [19]): 32 µg/mL; MIC90 (Candida tropicalis [20]): 1 µg/mL; MIC90 (Nakaseomyces glabratus [21]): 16 µg/mL; MIC90 (Pichia kudriavzevii): 0.5 µg/mL; MIC90 (Candida albicans [23]): 1 µg/mL; MIC90 (Nakaseomyces glabratus [24]): 16 µg/mL; MIC90 (Candida tropicalis [25]): 0.5 µg/mL |
| C/C=C/CNC(=N)NCCCCCCCCN1CCCCOc2ccccc2CNC(=N)NC1=O.O=C(O)C(F)(F)F | 64 µg/mL | 16 µg/mL | 16 µg/mL | 8 µg/mL | 16 µg/mL | 8 µg/mL | 8 µg/mL | 8 µg/mL | 16 µg/mL | 16 µg/mL | 64 µg/mL | 4 µg/mL | 8 µg/mL | 16 µg/mL | 16 µg/mL | 16 µg/mL | 8 µg/mL | 8 µg/mL | 64 µg/mL | 8 µg/mL | MIC90 (Nakaseomyces glabratus [19]): 64 µg/mL; MIC90 (Candida tropicalis [20]): 16 µg/mL; MIC90 (Nakaseomyces glabratus [21]): 64 µg/mL; MIC90 (Pichia kudriavzevii): 32 µg/mL; MIC90 (Candida albicans [22]): 16 µg/mL; MIC90 (Candida albicans [23]): 8 µg/mL; MIC90 (Nakaseomyces glabratus [24]): 64 µg/mL; MIC90 (Candida tropicalis [25]): 8 µg/mL |
| C/C=C/CNC(=N)NCCCCCCCCN1CCCCCOc2ccccc2CNC(=N)NC1=O.O=C(O)C(F)(F)F | 16 µg/mL | 4 µg/mL | 4 µg/mL | 2 µg/mL | 2 µg/mL | 1 µg/mL | 2 µg/mL | 2 µg/mL | 4 µg/mL | 2 µg/mL | 16 µg/mL | 4 µg/mL | 2 µg/mL | 4 µg/mL | 4 µg/mL | 4 µg/mL | 2 µg/mL | 2 µg/mL | 8 µg/mL | 2 µg/mL | MIC90 (Nakaseomyces glabratus [19]): 8 µg/mL; MIC90 (Candida tropicalis [20]): 4 µg/mL; MIC90 (Nakaseomyces glabratus [21]): 8 µg/mL; MIC90 (Pichia kudriavzevii): 8 µg/mL; MIC90 (Candida albicans [22]): 4 µg/mL; MIC90 (Candida albicans [23]): 2 µg/mL; MIC90 (Nakaseomyces glabratus [24]): 8 µg/mL; MIC90 (Candida tropicalis [25]): 2 µg/mL |
